Measured values from ChEMBL document CHEMBL3865830, “Multifunctional diamine AGE/ALE inhibitors with potential therapeutical properties against Alzheimer's disease” (Eur J Med Chem, 2016).
Calls of active or inactive are those of the source. No cut-off for these calls is given here.

How the values were obtained:
[1] = Reactive carbonyl species trapping activity of compound assessed as MGO adduct formation at 10 mM preincubated for 24 hrs with MGO measured after 1 hr by LCMS analysis; format: physicochemical; conditions: 10000 µM
[2] = Antioxidant activity assessed as inhibition of AAPH-induced peroxyl radical generation measured as trolox equivalent at 10 uM preincubated for 30 mins followed by AAPH addition measured evey 60 secs for 60 cycles by ORAC-FL assay; format: functional; conditions: in the assay text read “90 secs” for “60 secs”
Outline: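 Fluorescein (12 nM) preincubated with compound (1-20 µM) or Trolox standard (1-50 µM) in D-PBS, at least 30 min at 37 °C. Reaction started with AAPH (30 mM). Fluorescence (ex 485/em 520 nm) read every 90 s for 60 cycles. Net AUC is converted to Trolox equivalents via the Trolox calibration line. Values are reported at 10 µM, from at least three independent experiments in triplicate.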

[3] = Reactive carbonyl species trapping activity of compound assessed as MDA adduct formation at 10 mM preincubated for 24 hrs with MDA measured after 0.5 hrs by LCMS analysis; format: physicochemical; conditions: 10000 µM
[4] = Metal chelating activity of compound assessed as compound-Cu2+ complex formation at 0.5 mM after 10 mins in presence of CuSO4.5H2O by complexometric indicator murexide based UV-Vis spectrophotometric analysis; format: physicochemical; conditions: 500 µM
Outline: (§1)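 Compound (0.02-2 mM) incubated with CuSO4 (120 µM) for 10 min at rt, in 10 mM hexamine/HCl with 10 mM KCl (pH 5.0), or in buffer/MeOH 75:25 for poorly soluble compounds. Murexide added, 1 min more. The A485/A520 ratio gives free Cu2+ from a CuSO4 calibration curve (0-125 µM). % chelation is taken by difference from the no-compound control; triplicates.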

[5] = Reactive carbonyl species trapping activity of compound assessed as MGO adduct formation at 10 mM preincubated for 24 hrs with MGO measured after 15 mins by LCMS analysis; format: physicochemical; conditions: 0.25 h, 10000 µM
[6] = Reactive carbonyl species trapping activity of compound assessed as MGO adduct formation at 10 mM preincubated for 24 hrs with MGO measured after 0.5 hrs by LCMS analysis; format: physicochemical; conditions: 10000 µM
[7] = Reactive carbonyl species trapping activity of compound assessed as MDA adduct formation at 10 mM preincubated for 24 hrs with MDA measured after 1 hr by LCMS analysis; format: physicochemical; conditions: 10000 µM
[8] = Reactive carbonyl species trapping activity of compound assessed as MDA adduct formation at 10 mM preincubated for 24 hrs with MDA measured after 24 hrs by LCMS analysis; format: physicochemical; conditions: 10000 µM
[9] = Metal chelating activity of compound assessed as compound-Cu2+ complex formation at 0.1 mM after 10 mins in presence of CuSO4.5H2O by complexometric indicator murexide based UV-Vis spectrophotometric analysis; format: physicochemical; conditions: 100 µM; outline: as §1
[10] = Metal chelating activity of compound assessed as compound-Cu2+ complex formation at 200 uM after 10 mins in presence of CuSO4.5H2O by complexometric indicator murexide based UV-Vis spectrophotometric analysis; format: physicochemical; outline: as §1
[11] = Reactive carbonyl species trapping activity of compound assessed as MGO adduct formation at 10 mM preincubated for 24 hrs with MGO measured after 24 hrs by LCMS analysis; format: physicochemical; conditions: 10000 µM
[12] = Reactive carbonyl species trapping activity of compound assessed as MDA adduct formation at 10 mM preincubated for 24 hrs with MDA measured after 5 hrs by LCMS analysis; format: physicochemical; conditions: 10000 µM
[13] = organism: Rattus norvegicus; experiment: Cytotoxicity against rat […] PC12 cells assessed as reduction in cell viability at 10 to 100 uM after 24 hrs by WST8-based CCK8 assay; format: toxicity; conditions: pc-12, 24 h
Outline: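 PC12 Adh cells (rat pheochromocytoma-derived) grown in F-12K with 2.5% FBS, 15% horse serum and pen/strep at 37 °C, 5% CO2. Seeded at 5×10^3 cells/well; treated at 80% confluency with 10 or 100 µM for 24 h. 10% DMSO served as positive cytotoxicity control. CCK-8 added for 1 h at 37 °C, absorbance read at 450 nm. Viability given as % of untreated cells; at least three experiments in triplicate.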

[14] = Reactive carbonyl species trapping activity of compound assessed as MDA adduct formation at 10 mM preincubated for 24 hrs with MDA measured after 0.25 hrs by LCMS analysis; format: physicochemical; conditions: 10000 µM
[15] = Metal chelating activity of compound assessed as compound-Cu2+ complex formation at 1 mM after 10 mins in presence of CuSO4.5H2O by complexometric indicator murexide based UV-Vis spectrophotometric analysis; format: physicochemical; conditions: 1000 µM; outline: as §1
[16] = Metal chelating activity of compound assessed as compound-Cu2+ complex formation at 0.02 mM after 10 mins in presence of CuSO4.5H2O by complexometric indicator murexide based UV-Vis spectrophotometric analysis; format: physicochemical; conditions: 20 µM; outline: as §1
[17] = Reactive carbonyl species trapping activity of compound assessed as MGO adduct formation at 10 mM preincubated for 24 hrs with MGO measured after 0.25 hrs by LCMS analysis; format: physicochemical; conditions: 10000 µM
[18] = Metal chelating activity of compound assessed as compound-Cu2+ complex formation at 2 mM after 10 mins in presence of CuSO4.5H2O by complexometric indicator murexide based UV-Vis spectrophotometric analysis; format: physicochemical; conditions: 2000 µM; outline: as §1
[19] = Reactive carbonyl species trapping activity of compound assessed as MGO adduct formation at 10 mM preincubated for 24 hrs with MGO measured after 5 hrs by LCMS analysis; format: physicochemical; conditions: 10000 µM
[20] = Metal chelating activity of compound assessed as compound-Cu2+ complex formation at 0.05 mM after 10 mins in presence of CuSO4.5H2O by complexometric indicator murexide based UV-Vis spectrophotometric analysis; format: physicochemical; conditions: 50 µM; outline: as §1
[21] = Metal chelating activity of compound assessed as compound-Cu2+ complex formation at 0.08 mM after 10 mins in presence of CuSO4.5H2O by complexometric indicator murexide based UV-Vis spectrophotometric analysis; format: physicochemical; conditions: 80 µM; outline: as §1
[22] = system: PC-12; experiment: Neuroprotective activity against MGO-induced apoptosis in rat PC12 cells assessed as reduction DNA fragmentation at 100 uM preincubated for 1 hr followed by MGO addition after 24 hrs by ELISA; format: functional, cell-based
Outline: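 PC12 cells pretreated 1 h at 37 °C with compound (10 or 100 µM) in D-PBS, then exposed to MGO (2 mM) for 24 h. Lysates analysed by anti-histone/anti-DNA-peroxidase ELISA for cytoplasmic mono- and oligonucleosomes, with ABTS read-out at 405 nm. Cells without MGO were the control; MGO alone was the apoptosis standard.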

[23] = Reactive carbonyl species trapping activity of compound assessed as MDA adduct formation at 10 mM preincubated for 24 hrs measured after 15 mins by LCMS analysis; format: physicochemical; conditions: 0.25 h, 10000 µM

| Compound | Activity [1] [%] | Activity (umolequiv/umol) [2] | Activity [3] [%] | Activity [4] [%] | Activity [5] [%] | Activity [6] [%] | Activity [7] [%] | Activity [8] [%] | Activity [9] [%] | Activity [10] [%] | Activity [11] [%] | Activity [12] [%] | Activity [13] | Activity [14] [%] | Activity [15] [%] | Activity [16] [%] | Activity [17] [%] | Activity [18] [%] | Activity [19] [%] | Activity [20] [%] | also measured |
| --- | --- | --- | --- | --- | --- | --- | --- | --- | --- | --- | --- | --- | --- | --- | --- | --- | --- | --- | --- | --- | --- |
| Cl.Cl.NCC(N)CCCNC(=O)CCn1cccc(O)c1=O (configuration not stated) | 98 | 1.03 | 4 | 73.21 | 97 | 100 | 7 | 86 | 40.8 | 59.96 | 98 | 75 | Non-Toxic | 0 | 76.43 | 12.16 | 97 | 76.75 | 99 | 24.84 | Activity [21]: 35.49% |
| Cl.Cl.NCC(N)CCC(=O)N1CCN(C(=O)CCn2cccc(O)c2=O)CC1 (configuration not stated) | 98 | 0.99 | 76 | 71.58 | 97 | 97 | 81 | 84 | 36.03 | 53.23 | 98 | 85 | Non-Toxic | 74 | 74.59 | 11.76 | 97 | 76.53 | 99 | 23.88 | Activity [21]: 31.08% |
| Cl.Cl.NCC(N)CCC(=O)NCCCn1cccc(O)c1=O (configuration not stated) | 97 | 1.96 | 75 | 71.22 | 97 | 98 | 81 | 93 | 42.39 | 55.83 | 98 | 85 | Non-Toxic | 74 | 74.89 | 11.11 | 97 | 74.74 | 100 | 20.77 | Activity [22]: Active; Activity [21]: 37.47% |
| Cc1c(O)c(=O)ccn1CCCNC(=O)CCC(N)CN.Cl.Cl (configuration not stated) | 100 | 1.01 | 82 | 88.46 | 95 | 98 | 92 | 99 | 40.91 | 66.7 | 100 | 95 | Non-Toxic | 76 | 93.45 | 11.03 | 95 | 95.45 | 100 | 24.69 | Activity [23]: 76%; Activity [21]: 35.1% |
| Cc1c(O)c(=O)ccn1CCC(=O)NCCCCC(N)CN.Cl.Cl (configuration not stated) | 99 | 1.24 | 88 | 91.66 | 99 | 99 | 88 | 92 | 52.98 | 74.7 | 100 | 89 | Non-Toxic | 86 | 96 | 21.31 | 99 | 97.73 | 99 | 38.95 | Activity [21]: 48.35% |
